Results from publication PMC10772668 (Clinical and Translational Science, 2023).

Assays:
RIPK1 [1] = molecular target: T1, RIPK1 (Homo sapiens, UniProt Q13546); experiment: In vitro inhibition of RIPK1 activity in human PBMCs; assay type: cell-based
T1 sequence (Q13546 1-671): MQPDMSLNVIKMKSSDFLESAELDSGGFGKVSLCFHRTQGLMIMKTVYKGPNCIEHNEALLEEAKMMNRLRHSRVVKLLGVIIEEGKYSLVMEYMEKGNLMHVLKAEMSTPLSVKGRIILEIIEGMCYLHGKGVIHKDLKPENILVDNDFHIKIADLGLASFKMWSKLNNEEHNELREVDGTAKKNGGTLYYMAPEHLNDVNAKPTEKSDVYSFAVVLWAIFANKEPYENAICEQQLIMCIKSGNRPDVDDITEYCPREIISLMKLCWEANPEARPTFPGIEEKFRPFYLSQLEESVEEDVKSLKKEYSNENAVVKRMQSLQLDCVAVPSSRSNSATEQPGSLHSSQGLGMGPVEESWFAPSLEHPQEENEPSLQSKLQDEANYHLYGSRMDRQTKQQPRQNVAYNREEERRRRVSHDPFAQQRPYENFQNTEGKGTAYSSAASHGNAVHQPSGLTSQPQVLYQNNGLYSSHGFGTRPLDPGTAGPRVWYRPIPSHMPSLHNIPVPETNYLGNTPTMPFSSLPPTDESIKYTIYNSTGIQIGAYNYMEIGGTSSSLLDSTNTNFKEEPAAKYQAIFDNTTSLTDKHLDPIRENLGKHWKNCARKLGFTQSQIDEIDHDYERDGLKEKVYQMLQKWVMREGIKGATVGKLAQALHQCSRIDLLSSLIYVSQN

RIPK1 [2] = molecular target: T1, RIPK1; experiment: In vitro inhibition of RIPK1 activity in iPSC‐derived microglia; assay type: cell-based
Plasma PK, SAD = assay type: in vivo, human; settings: for CL/F, geometric mean (%CV): fasting
How it was run: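 Healthy adults received a single fasted oral capsule dose (10–40 mg) or placebo; fasting was overnight ≥8 h and 2 h post‑dose. Plasma was sampled predose, at 10 postdose times on day 1 and once each on days 2 and 3, and quantified by HPLC‑MS (LLOQ 1 ng/mL). Cmax, Tmax, AUClast, AUC, t1/2z, CL/F and Vz/F were computed. Dose proportionality was tested with a linear model.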

Plasma PK, PK‐CSF = assay type: in vivo, human; settings: for CL/F, geometric mean (%CV): after breakfast; for Vd/F: both, human, plasma, oral
How it was run: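 Open‑label part: single oral 10 or 40 mg dose given about 30 min after breakfast. Plasma was collected predose and at 10 postdose times, one of them coinciding with lumbar‑puncture CSF sampling. Drug was quantified by validated HPLC‑MS (LLOQ 1 ng/mL). CL/F and Vz/F were derived from plasma concentration‑time data and summarised per dose group.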

Plasma PK, MAD = assay type: in vivo, human; settings: for half-life: T 1/2z; for Tmax: T max, median (range)
How it was run: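 Oral capsules were given for 14 days (q.d. or b.i.d.) after an overnight fast of ≥8 h, with 2 h fasting post‑dose. Plasma was sampled predose and at 10–11 postdose times on days 1 and 14, predose on days 2, 3, 5, 7 and 11, and once on days 15–17. Quantification was by HPLC‑MS (LLOQ 1 ng/mL). AUCtau used tau 12 h (b.i.d.) or 24 h (q.d.). Accumulation was assessed by a linear model on log ratio and steady state by a nonlinear model on Ctrough.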

RIPK1 [3] = molecular target: T1, RIPK1; experiment: pS166‐RIPK1 inhibition in PBMC lysates, SAD; assay type: in vivo; settings: SAD all dose groups, from 1 h to at least 5 h postdose
How it was run: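 After a single fasted oral dose or placebo, blood was collected predose, at 1, 3, 5 and 8 h on day 1, and at 24 h. PBMCs were isolated and autophosphorylated RIPK1 (pS166) quantified in lysates. Percent change from baseline was summarised descriptively as median (Q1–Q3) by dose group and timepoint.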

RIPK1 [4] = molecular target: T1, RIPK1; experiment: pS166‐RIPK1 inhibition in PBMC lysates, MAD; assay type: in vivo; settings: MAD all dose groups
How it was run: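 Blood was drawn predose on day −1 or 1, on day 7, on day 14 predose and 1, 3, 5 and 8 h postdose, and once on days 15 and 16. Subjects received 14‑day oral q.d./b.i.d. dosing or placebo. PBMCs were isolated and pS166‑RIPK1 measured in lysates. Percent change from baseline was summarised as median (Q1–Q3) per dose group and time.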

Safety, TEAEs, SAD = assay type: in vivo, human; settings: SAD 10 mg (n = 6)
How it was run: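 Safety population: all participants exposed to study drug, followed from first dose to the end‑of‑study visit. Assessments covered physical and neurological exams, AEs, SAEs and AESIs (seizure, ALT ≥2×ULN, QTc ≥500 ms, pregnancy, overdose). Lab, vital‑sign and 12‑lead/Holter ECG abnormalities were also recorded. Coding used MedDRA 23.1 (part 1) or 24.0 (part 2), with severity graded 1–4 per FDA guidance. Counts were summarised per dose group, with placebo pooled.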

[5] = both, human, plasma, oral, 10 mg
[6] = both, human, plasma, oral, 20 mg
[7] = both, human, plasma, oral, 30 mg
[8] = both, human, plasma, oral, 40 mg

IC50 (RIPK1 [1]): 3.16 nM
IC50 (RIPK1 [2]): 1.6 nM
CL/F, geometric mean (%CV) (Plasma PK, SAD; SAD 10 mg single dose): 8.56 (37.8) L/h
CL/F, geometric mean (%CV) (Plasma PK, SAD; SAD 20 mg single dose): 8.28 (21.4) L/h
CL/F, geometric mean (%CV) (Plasma PK, SAD; SAD 30 mg single dose): 12.3 (44.7) L/h
CL/F, geometric mean (%CV) (Plasma PK, SAD; SAD 40 mg single dose): 7.72 (36.1) L/h
Tmax (Plasma PK, SAD; both, human, plasma, oral): 1 to 1.5 h
half-life (Plasma PK, SAD; both, human, plasma, oral): 5.7 to 8 h
AUC(0-t) (Plasma PK, SAD; [5]): 1120 ng·h/mL
Vd/F (Plasma PK, SAD; [5]): 98.4 L
half-life (Plasma PK, SAD; [5]): 7.97 h
Cmax (Plasma PK, SAD; [6]): 241 ng/mL
Tmax (Plasma PK, SAD; [6]): 1.5 h
Vd/F (Plasma PK, SAD; [6]): 89.4 L
half-life (Plasma PK, SAD; [6]): 7.48 h
Tmax (Plasma PK, SAD; [7]): 1 h
Vd/F (Plasma PK, SAD; [7]): 101 L
half-life (Plasma PK, SAD; [7]): 5.7 h
Tmax (Plasma PK, SAD; [8]): 1.5 h
Vd/F (Plasma PK, SAD; [8]): 70.1 L
half-life (Plasma PK, SAD; [8]): 6.29 h
CL/F, geometric mean (%CV) (Plasma PK, PK‐CSF; PK‐CSF 10 mg single dose): 7.27 (29.7) L/h
CL/F, geometric mean (%CV) (Plasma PK, PK‐CSF; PK‐CSF 40 mg single dose): 8.43 (34.2) L/h
Vd/F (Plasma PK, PK‐CSF; 10 mg): 83.6 L
Vd/F (Plasma PK, PK‐CSF; 40 mg): 97.7 L
CLss/F, geometric mean (%CV) (Plasma PK, MAD; MAD 10 mg q.d., day 14): 7.08 (25.9) L/h
CLss/F, geometric mean (%CV) (Plasma PK, MAD; MAD 15 mg b.i.d., day 14): 9.16 (30.0) L/h
CLss/F, geometric mean (%CV) (Plasma PK, MAD; MAD 20 mg b.i.d., day 14): 9.27 (24.9) L/h
CLss/F, geometric mean (%CV) (Plasma PK, MAD; MAD 20 mg q.d., day 14): 9.40 (22.2) L/h
Overall accumulation, C max and AUCtau (Plasma PK, MAD; b.i.d. cohorts, day 14 vs day 1): around 1.5 fold
Cmax (Plasma PK, MAD; both, human, plasma, oral, 10 mg, C max, geometric mean (%CV), MAD 10 mg q.d., day 14): 158 ng/mL
half-life (Plasma PK, MAD; both, human, plasma, oral, 10 mg, geometric mean (%CV), MAD 10 mg q.d., day 14): 8.87 h
Tmax (Plasma PK, MAD; both, human, plasma, oral, 10 mg, MAD 10 mg q.d., day 14): 1 h
half-life (Plasma PK, MAD; both, human, plasma, oral, 15 mg, geometric mean (%CV), MAD 15 mg b.i.d., day 14): 7.21 h
Tmax (Plasma PK, MAD; both, human, plasma, oral, 15 mg, MAD 15 mg b.i.d., day 1): 1 h
Tmax (Plasma PK, MAD; both, human, plasma, oral, 15 mg, MAD 15 mg b.i.d., day 14): 1 h
half-life (Plasma PK, MAD; both, human, plasma, oral, 20 mg, geometric mean (%CV), MAD 20 mg b.i.d., day 14): 7.37 h
half-life (Plasma PK, MAD; both, human, plasma, oral, 20 mg, geometric mean (%CV), MAD 20 mg q.d., day 14): 8.53 h
Tmax (Plasma PK, MAD; both, human, plasma, oral, 20 mg, MAD 20 mg b.i.d., day 14): 1 h
Tmax (Plasma PK, MAD; both, human, plasma, oral, 20 mg, MAD 20 mg q.d., day 14): 2 h
Median pS166‐RIPK1 inhibition in PBMC lysates (RIPK1 [3]): greater than 80%
pS166‐RIPK1 inhibition in PBMC lysates (RIPK1 [4]; 48 h post last dosing): less inhibition of RIPK1 phosphorylation
pS166‐RIPK1 inhibition in PBMC lysates (RIPK1 [4]; day 14, up to 24 h post last morning dosing): greater than 80%
Compound: CC(C)(C(=O)N1CCOc2c(C#N)cncc2C1)C(F)F [SAR443820]
Dose proportionality of exposure (Plasma PK, SAD; SAD between 10 mg and 40 mg): no major deviation from dose proportionality
Food effect on absorption (Plasma PK, PK‐CSF; capsule in fed conditions vs fasted): no evidence that the extent of absorption was impacted by food
Any TEAE, n (%) (Safety, TEAEs, SAD): 2 (33.3) n (%)
